Compound activity from PubChem.
Most compounds without a hit are left out; they make up all but 4.8% or so of the library.
Calb FLC: C. albicans growth inhibition with fluconazole, primary screen, CaCi-2 strain, Alamar Blue fluorescence | AID 1979, 2009 | 300,000 tested, 0.57% active | C. albicans CaCi-2 (fluconazole-resistant clinical isolate) + fluconazole, 48 h | growth inhibition, % (concentration not given with the values);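 active means growth inhibition above about 58% in most replicates, limit read from the data, passing the limit was not always enough; inconclusive means exactly half the replicates above a set limit; inactive means most replicates below a set limit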;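 further: all wells also contain fluconazole at 8 µg/ml as a sub-toxic cotreatment; 0% = median of DMSO wells and 100% = median of geldanamycin control wells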
NALP1 yeast inh: NALP1 inflammasome inhibitors in reconstituted yeast, colorimetric, S. cerevisiae, triplicate retest; S. cerevisiae NALP1/ASC/caspase-1 growth, X-gal OD620, 72 h; inhibition, % at 10 µM; 280,000 tested, 0.61% active; in the data active means inhibition mostly above about 24%, no sharp cut-off; inactive means mostly below about 32%
NALP3 yeast inh: NALP3 inflammasome inhibitors in reconstituted yeast, primary screen, luminescence, uHTS; inhibition, % at 10 µM; Yeast reconstituted NLRP3/ASC/caspase-1, beta-gal luminescence, 24 h; 330,000 tested, 0.39% active;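 active means inhibition of 50% or more; inactive means inhibition below 50%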;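 further: plate controls were induced DMSO wells for no effect and uninduced yeast grown without galactose for full effect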
ATG4B inh: ATG4B protease inhibitors, primary screen, biochemical, fluorescence, uHTS. Cysteine protease ATG4B (Homo sapiens), Q9Y4P1. ATG4B cleavage of LC3-PLA2, NBD-HPC fluorescence, 1 h. 340,000 tested, 0.51% active. AID 504462, 2011. inhibition, % at 8.33 µM; in the data active means inhibition above about 40%
ALR H2O2 inh: inhibitors of human ALR sulfhydryl oxidase, primary screen, biochemical, H2O2 detection, HRP-luminol luminescence, single point; purified ALR, DTT oxidation; inhibition, % (concentration not given with the values); FAD-linked sulfhydryl oxidase ALR (Homo sapiens), P55789; 290,000 tested, 3.8% active;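 active means mean replicate inhibition above about 79%, with every replicate also reaching it, limit read from the data; inconclusive means only one of the two criteria met; inactive means mean below limit and not every replicate reaching it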
UCH37 inh: inhibitors of human UCH37 deubiquitinase, primary screen, biochemical, Ub-AMC cleavage, fluorescence. purified proteasome/UCH37. inhibition, % (no concentration beside the values). 330,000 tested, 0.33% active. AID 588478, 2011;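 active means mean inhibition over replicate wells above about 20%, limit read from the data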;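 further: 0% = compound-free wells with enzyme and 100% = wells lacking proteasome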
Target sequence (Q9Y5K5 whole entry, looked up): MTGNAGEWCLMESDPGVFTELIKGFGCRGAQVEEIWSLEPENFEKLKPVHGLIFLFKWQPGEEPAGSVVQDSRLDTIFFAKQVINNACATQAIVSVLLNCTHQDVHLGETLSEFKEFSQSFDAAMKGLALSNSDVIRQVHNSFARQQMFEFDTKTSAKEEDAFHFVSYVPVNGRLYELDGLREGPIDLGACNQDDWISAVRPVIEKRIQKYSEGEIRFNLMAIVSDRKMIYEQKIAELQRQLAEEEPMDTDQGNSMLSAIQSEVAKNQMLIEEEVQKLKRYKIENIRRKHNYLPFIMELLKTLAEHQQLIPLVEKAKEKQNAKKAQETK
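Signal – fluorescence, ex 355 nm, em 460 nm · System – Proteasome-bound UCH37 · Input – 0.15 nM proteasome as dispensed · Timing – 30 min preincubation with enzyme, 25 min cleavage at room temperature · Read-out basis – percent inhibition of cleavage signal versus uninhibited and no-proteasome wells · Medium – Tris-HCl pH 7.4 with ATP-MgCl2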
NALP3 confirm: NALP3 inhibitors retested in yeast, confirmation, luminescence, single concentration; 1,300 tested, 81% active; inhibition, % at 10 µM; shares compounds with NALP3 yeast inh; yeast expressing human NALP3; in the data active means inhibition above about 48%
Casp1-ASC yeast: CASP1-PYCARD signaling inhibition in yeast, confirmatory test, counterassay for NLRP3 inhibitor program, one-dose | shares compounds with NALP3 yeast inh | yeast expressing Caspase-1-ASC, luminescence counter screen | inhibition, % at 10 µM | 1,000 tested, 66% active | AID 488784, 2010
NALP3 retest: NALP3 inhibitors in yeast, repeat test, confirmation, luminescence, single concentration, retest; shares compounds with NALP3 yeast inh; 1,000 tested, 53% active; inhibition, % at 10 µM; yeast expressing human NALP3, luminescence read-out; AID 488794, 2010
Numbers without * were called inactive; u = inconclusive; x = not tested or not shown. Unless noted, no stated cut-off is given here; in the data, active means inhibition above about 50%; inactive means the rest.

SMILES	Calb FLC	NALP1 yeast inh	NALP3 yeast inh	ATG4B inh	ALR H2O2 inh	UCH37 inh	NALP3 confirm	Casp1-ASC yeast	NALP3 retest
COc1ccc(C(=O)c2ccccc2Cl)cc1	-5.9	-4.2	39.1	5.6	-16.7	4.3	x	x	x
S=c1[nH]nc(C2CCCCC2)n1N=Cc1ccc(Br)cc1	x	x	x	x	x	-0.7	x	x	x
COC(=O)Cn1nc(-c2ccccc2)c2ccccc21	86.3*	103.2*	96.8*	3.3	-0.5	1.1	99.0*	98.8*	97.8*
CCNCCNC(=O)c1c(O)c2cccc3c2n(c1=O)CCC3	-3.1	-4.4	52.8*	3.3	-10.5	0.4	74.2*	40.6	44.2
CCOc1ccc(NS(=O)(=O)c2ccc(NC(=S)NC(C)=O)cc2)cc1	8.1	-7.2	9.7	-10.5	-12.9	3.6	x	x	x
Cc1[nH]n(-c2ccccc2)c(=O)c1N=Nc1ccc2c(c1)OCO2	4.4	8.2	8.6	11.2	x	7.7	x	x	x
c1cc(-c2cc3cc4c(cc3cn2)OCO4)cs1	x	x	57.3*	2.3	-2.7	-1.9	51.3*	48.5	45.7
COc1ccc(C(=O)Nc2cccc(C(C)=NNC(=O)c3ccc([N+](=O)[O-])cc3)c2)cc1OC	x	x	x	x	x	1.3	x	x	x
CCN1/C(=C/C=C/c2oc3ccc4ccccc4c3[n+]2CC)Oc2ccc3ccccc3c21	21.9	7.9	59.3*	91.0*	-18.8	2.0	61.0*	x	x
O=C(Nc1cccc(Cl)c1)C1CCCN(S(=O)(=O)c2cnc[nH]2)C1 (configuration not stated)	-2.1	-14.0	13.0	-4.9	-35.0	2.8	x	x	x
CCCCN=C1CC(C)(C)CC(=O)/C1=C(\O)CCCN1C(=O)c2ccccc2C1=O	x	x	x	x	x	-0.7	x	x	x
CC(C)Cc1nc(SCc2cccnc2)c2c(=O)n(C)c(=O)n(C)c2n1	-36.8	-10.8	59.8*	-7.5	-14.6	3.5	63.6*	57.0*	42.2
CCc1cc(C(=O)Nc2cc(Cl)ccc2N2CCN(C)CC2)sc1C	-21.6	x	66.5*	-2.5	-5.5	1.6	78.8*	76.7*	72.5*
COc1ccc(C(=O)c2cc([N+](=O)[O-])ccc2N2CCCC2)cc1	-4.2	34.2	56.2*	-2.0	-0.6	6.0	23.2	x	x
CN(C)CCCCNCCCNC(=O)C=NO	x	x	x	x	x	0.6	x	x	x
C(=NN1CCN(c2ccccn2)CC1)C1=C(N2CCOCC2)/C(=C/c2ccccc2)CC1	x	x	x	x	x	2.7	x	x	x
Cc1cccc(-n2c(CNC(=O)c3ccc(S(=O)(=O)N4CCCCC4)cc3)n[nH]c2=S)c1	-6.6	-12.7	24.1	-0.2	20.7	2.2	x	x	x
Cc1ccc(S(=O)(=O)N(C)/N=C/c2ccc(N(C)C)cc2)cc1	-1.2	23.2	51.0*	-6.7	98.5*	x	54.1*	18.9	27.4
CC(Cn1nnc([N+](=O)[O-])n1)=NNC(=O)c1ccccc1	x	x	x	x	x	-1.6	x	x	x
Cc1ccc(-c2c[nH]c(=S)n2-c2ccccc2F)cc1	-8.8	-8.0	55.0*	-14.3	97.9*	2.3	37.7	x	x
O=S(=O)(NC1CC2CCC1C2)c1ccc(Br)s1 (configuration not stated)	-26.9	0.3	50.4*	-0.6	-2.0	2.4	62.7*	59.4*	40.0
C=C(C)C1CC=C(C)C(=NNC(=O)CNc2ccc(OCC)cc2)C1 (configuration not stated)	x	x	x	x	x	1.6	x	x	x
COC(C(=O)N/N=C(\C)CC(=O)Nc1ccc(N(C)C)cc1)c1ccccc1 (configuration not stated)	-9.5	16.3	11.0	-8.8	98.9*	x	x	x	x
CCOc1cc(C=NNC(=O)c2cc(-c3ccccc3)nc3ccccc23)ccc1O	x	x	x	x	x	-0.1	x	x	x
CCOc1ccc(CNC(=S)NN=Cc2ccc([N+](=O)[O-])cc2)cc1	x	x	x	x	x	3.5	x	x	x
CC(CC(=O)Nc1c(Cl)cccc1C(F)(F)F)=NNC(=O)c1cnccn1	x	x	x	x	x	2.2	x	x	x
COC(=O)C12CCC3(SCCS3)C(C(=O)OC)(CCC13SCCS3)C2	-9.3	30.7	58.1*	-4.5	-2.0	3.7	22.0	x	x
